Screening data as filed in PubChem.
Shown are actives, neighbours in structure and some others; about 1% of the full set was active somewhere.
thrombin 1536 = thrombin (human) inhibition; hit rate 0.26% among 220,000; alpha-thrombin, Boc-VPR-AMC fluorogenic substrate cleavage; P00734; inhibition, % at 5 µM;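 active = inhibition at or above 40%; inactive = inhibition below 40%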;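 also: 0% = enzyme with no compound and 100% = wells without enzyme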
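Test system: human alpha-thrombin protein / Dosing: one concentration per compound, 5 µM, with 0.2% DMSO / Medium: pH 7.5 Tris-saline with Tween 20 / Benchmarks: no-compound enzyme wells and no-enzyme blanks / Read-out basis: percent inhibition of thrombin substrate cleavage / Timing: reaction at room temperature / Measured by: fluorescence, ex 355 nm, em 460 nm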
FXIIa inh 1536 = inhibitors of human coagulation factor XIIa; P00748; purified FXIIa, Boc-QGR-AMC fluorogenic substrate, 2 h; inhibition, % at 5 µM; hit rate 0.3% among 220,000; AID 800; in the data active = inhibition above about 40%;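 also: 0% = enzyme with no compound and 100% = blank without enzyme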
Target sequence (P00748 20-372 limits assumed): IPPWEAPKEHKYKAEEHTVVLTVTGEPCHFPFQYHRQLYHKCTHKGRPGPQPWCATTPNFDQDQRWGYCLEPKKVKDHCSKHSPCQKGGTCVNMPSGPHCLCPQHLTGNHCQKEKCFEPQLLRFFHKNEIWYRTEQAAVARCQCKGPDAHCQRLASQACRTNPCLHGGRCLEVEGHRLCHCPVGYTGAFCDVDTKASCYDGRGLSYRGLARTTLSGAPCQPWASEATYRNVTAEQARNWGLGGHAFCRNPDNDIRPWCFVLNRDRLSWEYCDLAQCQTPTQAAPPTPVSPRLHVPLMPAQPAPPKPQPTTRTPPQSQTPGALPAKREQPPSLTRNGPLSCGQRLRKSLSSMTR
Target sequence (P00748 373-615 limits assumed): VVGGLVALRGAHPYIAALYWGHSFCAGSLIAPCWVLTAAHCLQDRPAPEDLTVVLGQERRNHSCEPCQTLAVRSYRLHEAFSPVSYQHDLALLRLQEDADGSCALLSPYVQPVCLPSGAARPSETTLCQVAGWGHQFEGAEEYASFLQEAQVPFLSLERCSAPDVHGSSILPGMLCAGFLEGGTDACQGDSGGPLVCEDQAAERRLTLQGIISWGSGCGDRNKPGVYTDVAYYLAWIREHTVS
FXIa inh = blocks human coagulation factor XIa protease activity; P03951; purified FXIa, Boc-Glu-Ala-Arg-AMC fluorogenic substrate; inhibition, % at 5 µM; hit rate 0.14% among 220,000; AID 798;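 active = inhibition of at least 40%; inactive = inhibition below 40%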;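 also: fluorescence of freed AMC excited at 355 nm; 0% = enzyme without compound and 100% = no enzyme blank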
KLK5 inh = inhibitors of human kallikrein 5 | Q9Y337 | recombinant hK5, fluorogenic AMC substrate cleavage | inhibition, % at 5 µM | hit rate 0.59% among 210,000;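 active = inhibition of 40% or more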;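 also: 0% = enzyme controls without compound and 100% = no-enzyme blanks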
Active calls of the source: *; x = no result shown.

SMILES	thrombin 1536	FXIIa inh 1536	FXIa inh	KLK5 inh
CC(C)N(C)C(=O)C(=O)c1cccn1-c1cccc(Cl)c1C#N	x	6.0	2.0	-2.2
Cc1ccsc1/C=N\NC(=O)c1cc(C(C)(C)C)[nH]n1	0.1	-2.2	-3.8	-9.9
C=CCn1c(SCc2ccccc2)nnc1-c1cccnc1	1.2	8.3	-12.5	-35.6
Cc1cc(C(=O)Cn2nc(C(=O)O)c3ccccc3c2=O)c(C)n1CCc1ccc(Cl)cc1	4.0	5.2	0.9	-2.2
CN(NC1OC(=O)c2ccccc21)c1ncc(Cl)cc1C(F)(F)F (stereo not given)	13.6	107.0*	15.9	35.2
COCCCn1c(=O)/c(=C\c2ccccc2OC(C)C)s/c1=C(/C#N)C(=O)Nc1ccc(C(=O)O)cc1	7.5	48.8*	27.7	37.8
COc1cc(/C=N/NC(=O)c2cccc([N+](=O)[O-])c2)ccc1OCc1ccccc1	0.6	14.6	4.5	1.9
Cc1ccc(OCC(=O)Nc2nnn(C)n2)c(C)c1	3.6	43.1*	28.1	-17.4
c1ccc(CSc2ccc(-c3ccccn3)nn2)nc1	-6.7	10.9	-1.2	-2.8
CC(C)CCN(C)C1CCN(S(=O)(=O)c2cccc(C(F)(F)F)c2)CC1	25.6	-8.6	3.6	52.5*
CC(C)(C)C(=O)CSc1ncnc2c1cnn2-c1ccccc1	-4.6	18.5	42.6*	24.0
Cc1cccc(Nc2c([N+](=O)[O-])c(=O)oc3ccccc23)c1	-0.2	6.4	2.7	3.3
CC(C)(C)OC(=O)N1CCC(CNC(=O)Nc2ccccc2)CC1	0.5	12.8	1.8	1.7
Cn1c(=O)c2c(nc(Br)n2Cc2nnc(N)s2)n(C)c1=O	-0.4	9.3	-0.1	-1.2
C=C(C)CNC(=S)N/N=C(\C)c1cccc(NC(C)=O)c1	11.5	34.4	48.8*	74.7*
C/C(=N\NC(=O)c1nonc1N)c1cccs1	-1.3	8.3	3.2	0.4
COc1cc(C=O)ccc1Oc1nc(Nc2ccc(F)cc2F)nc(N2CCOCC2)n1	10.3	33.8	27.2	62.6*
COc1cc(/C=N/Nc2nc(Nc3ccccc3)nc(N3CCOCC3)n2)ccc1OC(=O)c1ccco1	4.4	3.4	-3.9	-7.6
COc1ccc(COCC(O)CN2CCOCC2)cc1OC (stereo not given)	-16.9	2.9	4.8	0.4
COc1ccc(-c2cc(C(=O)c3c(N)n(C)c(=O)n(C)c3=O)c3ccccc3n2)cc1OC	9.9	42.0*	39.1	20.2
Cn1cc(C(=O)NCc2cccs2)c(=O)c2cc(S(=O)(=O)N3CCCC3)ccc21	73.9*	2.7	-2.2	-6.3
c1ccc2c(c1)CC/C2=N/Nc1nc2ccccc2[nH]1	0.2	8.9	8.6	1.9
COc1ccc(N(CC(=O)Nc2ccc3c(c2)OCCO3)S(=O)(=O)c2c(C)nn(C)c2C)cc1	26.5	45.7*	20.9	31.0
O=c1oc(-c2ccc(Br)o2)nc2ccccc12	9.7	46.3*	26.6	38.6
CN(C)C(=O)CSc1nnc(Cc2ccc([N+](=O)[O-])cc2)o1	2.2	16.1	18.8	3.2
SMILES	thrombin 1536	FXIIa inh 1536	FXIa inh	KLK5 inh
Cc1cc(C(=O)CCl)c(C)n1-c1cccc(S(=O)(=O)N2CCOCC2)c1	3.3	5.1	-2.6	-3.4
Cc1ccc(CCNC(=O)C2CCC(=O)N2Cc2cccnc2)cc1 (stereo not given)	6.0	15.8	5.6	46.7*
O=C(NCCCN1CCOCC1)C(=O)NCc1ccccc1Cl	-7.0	7.0	-3.9	-0.2
Cc1cccc(NC(=O)CSCc2c(C)noc2C)c1C	0.2	56.1*	34.6	7.9
CCCc1nc2oc3ccccc3c(=O)c2c(=O)n1CCCOC	2.0	6.3	-4.6	3.6
NC(=S)NNc1cc(Cl)cc(Cl)c1	-1.0	-1.0	1.8	-9.4
O=C(O)c1ccccc1SCC(=O)N1CCOCC1	40.9*	17.9	32.7	28.9
N#Cc1ccsc1NC(=O)CN(Cc1ccccc1)Cc1ccccc1	-4.5	10.2	43.2*	4.4
N#Cc1c(NC(=S)NC(=O)Cc2cccs2)sc2c1CCCCC2	3.1	14.8	13.9	-19.0
